# Reference: the array DNA melting data of Ke et al. (doi:10.1101/2024.01.08.574731)
# Key:
# [1] = folding enthalpy; higher = less favourable; fluorescence melt of hairpins on a sequencing array, two-state fit; conditions: sodium 0.088 M
# Outline: (§1)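 Bootstrapped two-state fits yielded melting temperature and folding enthalpy for library hairpins. Cy3 fluorescence, with annealed Cy3 and quencher oligos, was imaged on a sequenced MiSeq flow cell in 50 mM Na-HEPES pH 8.0, 25 mM NaCl in 2.5 °C steps up to 60 °C, and normalised to pre-quench Cy3 and to control constructs. Four replicates were combined by inverse variance, and fitted temperatures were raised by 9.35 °C to match UV melts.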
# [2] = melting temperature; fluorescence melt of hairpins on a sequencing array, two-state fit, raised by 9.35 °C to match UV melts; conditions: sodium 0.088 M
# Outline: as §1
Sequence,folding enthalpy [1] [kcal/mol],Tm [2] [°C]
GCGGTTGGAAACGACTGC ((.((.(....).)).)),-15.3,37.8
GTAGTAGCGAAAGCTTAC (((..(((....)))))),-11.3,30.5
GATCCTGGAAACGGGATC (((((.(....).))))),-42.8,50.9
GGTTGGGGAAACCTAACC ((((.((....)).)))),-32.4,48
GTCTGAGGAAACTTGGAC (((..((....))..))),-15.9,31.7
GGGAACGAAAGTTCGCCC ((((((....)))..))),-14.8,46.4
GGGTACTCGAAAGAGCCC (((..(((....)))))),-19.6,39.6
GCTAGCGAAAGCTGGAGC ((((((....)))..))),-14.1,43.2
GCGACCGTTCGC ((((....)))),-22.8,49.1
GTCAAGCGAAAGCTCGAC (((.(((....))).))),-30.3,49.7
GTGCGGCGAAAGCCACAC (((.(((....))).))),-29.2,62.1
GGTCGTGAAAACGACC ((((((....)))))),-34.3,69.2
GATATCGGAAACGGTATC ((((.((....)).)))),-29.8,44
GAGGTGCCGAAAGGCCTC (((..(((....)))))),-10.8,37.5
GCATTAGGAAACTAGTGC (((.(((....))).))),-28.6,40.9
GATCATGTGTATGATC ((((((....)))))),-41.9,48.4
GTACGTGGAAACACGTAC (((((((....))))))),-46.8,63.8
TCCGGGAAACCGGA (((((....))))),-20.2,53.2
GAGCACGAAAGTGGCTC ((((((....))).))),-24.2,56.5
GCTATTCGAAAGAACAGC (((.(((....))).))),-29.6,40.4
GACCACGAAAGTGAGGTC ((((((....)))..))),-22.8,48.3
GGGATACGAAAGTAGCCC (((.(((....))).))),-43.9,63.1
GATCTAGGTCTAGATC ((((((....)))))),-37.1,46.2
GACGATGGAAACACCATC ((.(.((....)).).)),-17,28.4

Sequence,folding enthalpy [1] [kcal/mol],Tm [2] [°C]
GTGCTGCGAAAGCAACAC (((.(((....))).))),-33.8,56.5
CGCTCGGAAACGATGCG ((((((....))).))),-35.4,51.8
GGAAAATCGAAAGATTCC (((..(((....)))))),-7.3,29.1
GCTTGCGGAAACACAAGC (((((.(....).))))),-23.6,46.8
GCGTGGCGAAAGCAATGC ((.(.((....)).).)),-19.6,52.8
GCGTGGCGAAAGCTAAGC ((.(.((....)).).)),-23.3,58.3
GATCGCTGAGGCGATC ((((((....)))))),-38.1,68.5
GTCTTACGAAAGTACGAC (((.(((....))).))),-34.5,43.8
GCGGCTGTCCGC ((((....)))),-28.3,57.9
GGATGCGAAAGCAATTCC ((((((....)))..))),-16.1,36.7
GATCGAAACTCGATC ((((((...)))))),-30.4,50.2
GATCATGGGATGATC ((((((...)))))),-30.7,44.6
GATCCATTTTGGATC ((((((...)))))),-33.5,53.6
GCTAGCGAAAGCTGAGC ((((((....))).))),-28.5,49.9
GACCGGGGAAACCTGGTC ((((.((....)).)))),-39.3,55.4
GAATGCGAAAGCATATTC ((((((....)))..))),-11.6,33
GCAGAGGAAACTCTGC ((((((....)))))),-35.2,65.8
GATCGGACCACCGATC ((((((....)))))),-37.2,56.9
GATCTCATGCGAGATC ((((((....)))))),-48.3,52.1
GCGGAGCGAAAGCCCTGC ((.(.((....)).).)),-10.6,43.7
GGAAAACGAAAGTTATCC (((.(((....))).))),-29.6,37
GGTATGCGAAAGCAGACC (((.(((....))).))),-35.3,65.1
GATCCAGGATTGGATC ((((((....)))))),-39.9,55.1
GTTCTTCGAAAGAACAAC (((.(((....))).))),-14.9,32

Sequence,folding enthalpy [1] [kcal/mol],Tm [2] [°C]
GTTGCCCGAAAGGGAAC (((.(((....)))))),-15.6,47.6
GCGGCCCACCGC ((((....)))),-19.6,60
GCCGCCGAAAGGCAGGGC ((((((....)))..))),-20.3,66.8
GGTAGTGGAAACACTGCC ((.((((....)))).)),-38.9,53
GCGATCGAAAGATGCGC ((((((....))).))),-27.8,53.6
GCGAGCGCGAAAGCGCGC (((..(((....)))))),-7.4,59.9
CGTGCGGAAACGCGTACG ((((((....)))..))),-26.1,48.6
GACATACGAAAGTACGTC (((.(((....))).))),-27,42.5
GGGAGGTCGAAAGACCCC (((..(((....)))))),-14.4,54.5
GGTGTTGGAAACAGCATC (.((.((....)).)).),-17.7,46.5
GCGAATGGAAACACTCGC ((((.((....)).)))),-35.2,46.2
GATCCAGGCTGGATC ((((((...)))))),-46.7,53
GATCTTCAAAAGATC ((((((...)))))),-19.2,41
GATCGTCCGACGATC ((((((...)))))),-40.9,53.9
GATCTGCCCCAGATC ((((((...)))))),-33.6,49.2
GCGTAACAACGC ((((....)))),-27,52.9
GGTGATGGAAACGTCACC (((((.(....).))))),-49.9,53.5
GTTACCGGAAACGATAAC ((((.((....)).)))),-26.6,36.1
GCCACGCGAAAGCCTAGC ((.(.((....)).).)),-6.53,14.4
GACCAAGAAATTGGTC ((((((....)))))),-25.9,54.4
GGTGGACGAAAGTCGACC (((.(((....))).))),-39.9,57.2
GCGACTGGAAACAATCGC ((((.((....)).)))),-40.4,45.5
GTTCGCGGAAACGTGAAC ((((.((....)).)))),-37.7,56.8
GCGGATACGAAAGTACGC (((..(((....)))))),-27,49.4

Sequence,folding enthalpy [1] [kcal/mol],Tm [2] [°C]
GCATAGGGAAACCTGTGC (((.(((....))).))),-33.6,50.3
GCCGTTACGAAAGTAGGC (((..(((....)))))),-33.1,54.8
GGTCGGGCGAAAGCCACC (((..(((....)))))),-11.9,34
GATCTGGGTACAGATC ((((((....)))))),-38.7,57.7
GATCCCTGCGGGATC ((((((...)))))),-35.8,66.1
GTTGTCGAAAGACCGAAC ((((((....)))..))),-11.3,28.8
GAGAACACGAAAGTGCTC (((..(((....)))))),-15.6,32.9
GGGAAAGGAAACTTCCCC (((.(((....))).))),-23.3,36.8
GCCCGGCGAAAGCCCGGC (((.(((....))).))),-17.1,60.5
GCTCAGGCGAAAGCCAGC (((..(((....)))))),-12.6,42.8
GATCCTAACAGGATC ((((((...)))))),-40.5,55.3
GATCTGACTTCAGATC ((((((....)))))),-34.2,49.2
GTATTTCGAAAGAATTAC (((.(((....))).))),-28.3,33.3
GGTGCTGGAAACAACACC ((((.((....)).)))),-37.6,46
GATCGGGCAACCGATC ((((((....)))))),-34.4,65.4
GATCCCGAAAGGGCATC ((((((....))).))),-17,42.1
GAGAACGAAAGTTGTCTC ((((((....)))..))),-27.2,43.5
GAATTCCGAAAGGACTTC (((.(((....))).))),-27.7,36.1
GCATTTGGAAACAAATAC (.(((((....))))).),-17.9,29.3
GAGTTCGGAAACGAGTTC ((..(((....)))..)),-9.81,30.7
TAAACGAAAGTTTA (((((....))))),-15.4,41.5
